Reference: PMC5013402 (BMJ Open Diabetes Research & Care, 2016)
Where two headings read alike, the source gives them in different places. Marks after values point to notes of the source that are not given here.

What was measured:
[1] = cited from earlier work; for Terminal clearance half-life from the lung: delivered as Technosphere inhaled insulin
[2] = after subcutaneous injection; cited from earlier work
[3] = format: in vivo, human (patients with type 1 or type 2 diabetes); settings: serum, mean (SD), n=19
In short: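 Patients arrived fasting, with the morning prandial dose withheld; basal insulin or oral agents were taken as usual. Each inhaled their current individualized dose (range 15–90 units), then drank a standardized 540 kcal/67.5 g carbohydrate liquid meal. Serum was sampled at −30, 0, 5, 10, 15, 20, 30, 45, 60, 90, 120, 180 and 240 min. The challenge was repeated ≥15 to ≤45 days after symptom resolution, each patient serving as own control. Descriptive statistics.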

Compound	Terminal clearance half-life from the lung [1]	Duration of action [2]	Time to maximum concentration [2]	further results
insulin: recombinant human insulin delivered as Technosphere inhaled insulin	~1 h	–	–	–
regular human insulin: regular human insulin given by subcutaneous injection	–	5 to 8 h	80 to 120 min	–
O=C(O)/C=C/C(=O)NCCCC[C@@H]1NC(=O)[C@H](CCCCNC(=O)/C=C/C(=O)O)NC1=O [FDKP, fumaryl diketopiperazine]	~1 h	–	–	FDKP tmax ([3]; during URTI): 15.8 (26.2)† min; FDKP t½ ([3]; during URTI): 163.2 (35.5)† min; FDKP tmax ([3]; post-URTI): 15.5 (14.8)† min; FDKP t½ ([3]; post-URTI): 174.8 (79.0)† min; Excretion ([1]; after inhalation of Technosphere inhaled insulin): excreted unchanged in the urine
insulin lispro	–	3 to 5 h	50 to 120 min	–
insulin aspart	–	3 to 5 h	50 to 120 min	–
